Assay outcomes (PubChem)
TPT1 inh – C. albicans TPT1 enzyme inhibition | recombinant caTPT1, FP RNA substrate dephosphorylation | inhibition, % at 5 µM | 300,000 tested, 0.81% active | AID 1962;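 active = inhibition above the mean of all tested compounds plus 3 SD, set per screening campaign, cut at about 24% in these data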;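 note: plate controls were DMSO alone for no effect and ferristatin control at 100 nM for full effect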
HNF4A DNA FP – change in binding of human HNF4 alpha to DNA; P41235; HNF4a-FITC DNA binding, fluorescence polarization, 1 h; activity change, % at 10 µM; 360,000 tested, 0.3% active; AID 1224865; in the data active = activity change above about 30%, passing the limit was not always enough
Rev-erbA mod – modulates human Rev-erb alpha binding to DNA. P20393. Rev-erbα–FITC-DNA binding, fluorescence polarization, 90 min. activity, % at 10 µM. 370,000 tested, 0.79% active. AID 1259318;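 active = activity above about 14%, limit read from the data; passing the limit was not always enough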;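 note: 0% = DMSO wells with 35 nM protein and 100% = DMSO wells with 750 nM protein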
CSN deneddyl inh – CSN deneddylation inhibition; inhibition, % at 12.5 µM; Purified CSN, SCF-Nedd8-OG deneddylation, fluorescence polarization; 360,000 tested, 0.38% active;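 active = pattern-corrected inhibition above about 35%, with an unprinted fluorescence ratio check between 0.5 and 1.5, limit read from the data, passing the limit was not always enough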;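 note: 0% = enzyme with substrate and 100% = substrate without enzyme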
Target sequence (Q92905 whole entry, looked up, one chain of several): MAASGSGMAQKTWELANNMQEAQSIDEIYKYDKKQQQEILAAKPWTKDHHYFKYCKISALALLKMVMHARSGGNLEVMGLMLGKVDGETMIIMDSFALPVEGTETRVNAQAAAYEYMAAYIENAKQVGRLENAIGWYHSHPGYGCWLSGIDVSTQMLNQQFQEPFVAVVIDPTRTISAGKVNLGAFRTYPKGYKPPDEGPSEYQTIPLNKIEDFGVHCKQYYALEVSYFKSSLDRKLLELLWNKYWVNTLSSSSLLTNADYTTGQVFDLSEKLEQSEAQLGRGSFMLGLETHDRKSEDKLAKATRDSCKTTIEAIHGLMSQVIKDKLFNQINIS
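Detection – fluorescence polarization · System – HEK293T-derived human Csn5 enzyme · Controls – substrate-only high control, full reaction low control · Timing – 90 min, room temperature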
TPT1 inh confirm – confirmation of Candida albicans TPT1 inhibitors. shares compounds with TPT1 inh. recombinant caTPT1, fluorescence polarization, RNase T1 coupled. inhibition, % at 5 µM. 2,400 tested, 74% active;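 active = inhibition above the primary screen limit, the mean inhibition of all tested compounds plus 3 SD, cut at about 25% in these data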
RNase T1 counter – RNase T1 inhibition in TPT1 counter-screen | shares compounds with TPT1 inh | RNase T1 cleavage, fluorescence polarization, 1536-well | inhibition, % at 5 µM | 2,400 tested, 83% active;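 active = inhibition above the solvent-only control well mean plus 3 SD, limit set per screening run, cut at about 23% in these data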;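 note: plate controls were DMSO wells with enzyme for no effect and wells without RNase T1 for full effect; inhibitors block cleavage so intact labeled substrate keeps polarization high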
Target sequence (P00651 whole entry, looked up): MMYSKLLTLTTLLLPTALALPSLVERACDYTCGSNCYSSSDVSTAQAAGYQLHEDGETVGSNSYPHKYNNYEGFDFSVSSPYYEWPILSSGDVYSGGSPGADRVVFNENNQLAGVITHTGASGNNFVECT
Starred values were filed as active, the others as inactive; . = no result shown; + = active, no number. Only some compounds are listed: those with a hit (about 1.7% of all), similar ones and a draw of the others.

SMILES	TPT1 inh	HNF4A DNA FP	Rev-erbA mod	CSN deneddyl inh	TPT1 inh confirm	RNase T1 counter
O=C(NC1CCSC1=O)c1cccc(Cl)c1 (centres undefined)	31*	3	-4	-3	6	8
CCOc1cc(/C=C2/SC(=S)N(CC3CCCO3)C2=O)ccc1O (centres undefined)	30*	42*	4	11	35*	47*
C=CCN1[C@H](CC(C)C)COc2cc(F)ccc2S1(=O)=O	.	.	13	.	.	.
O=C1CCC[C@H]2C[C@H](NCCc3ccncc3)CC[C@]23CCCN13	.	.	-7	.	.	.
COC(=O)c1ccc(C2C(C(=O)c3cc4ccccc4o3)=C(O)C(=O)N2c2cc(C)on2)cc1 (centres undefined)	44*	8	3	18	16	26*
Cc1ccc(S(=O)(=O)N(C)[C@H]2C[C@H]3c4[nH]c5c(-c6ccccc6)cccc5c4CCN3C(=O)[C@H]2[C@H](C)O)cc1	.	.	-6	.	.	.
CSC1=NSC2=NC(=O)/C(=C\c3coc4ccccc4c3=O)C(=N)N12	62*	48	4	55	61*	65*
CC(=O)/C(N=Nc1cc(C)ccc1O)=C(\C)O	44*	20	6	27	29*	48*
CCOC(=O)/C(=C/C=C1\Sc2ccccc2N1CC)C(C)=O	174*	176	.	133	189*	170*
O=C(Nc1ccc(-c2nc3ccccc3s2)cc1)C1=COCCO1	4	0	9	-9	.	.
O=C1/C(=C/Nc2ccc3c(c2)OCO3)CCc2ccccc21	83*	49*	-1	13	57*	74*
C=CCN(CC#CC(=C)C)CC1CC1	.	.	7	.	.	.
Cn1c(=O)oc2cc(S(=O)(=O)N3CCN(c4cccc(Cl)c4)CC3)ccc21	81*	16	2	16	24*	33*
COc1cccc2cc(C(=O)C3=C(O)C(=O)N(c4cc(C)on4)C3c3cccs3)oc12 (centres undefined)	31*	5	1	14	23	36*
O=C(Nc1ccccc1N1CCCCC1)c1ccccc1F	-5	2	1	-8	.	.
CCCCCCCCN1C(=O)[C@@H](CC(=O)N2CCCC2)C[C@@]2(C(=O)OC)C1=C[C@H](C(C)(C)C)O[C@@H]2C	.	.	2	.	.	.
CCn1c(O)c(C=Nc2ccccc2)sc1=S	25*	.	-3	.	22	28*
Cc1ccccc1NC(=O)CN1C(=O)CCSc2ccccc21	.	.	-9	.	.	.
COc1cccc(NC(=O)c2cc3ccccc3oc2=O)c1	-3	-2	-5	5	.	.
COCC(=O)N1CCC(C(=O)NC2CCCc3ccccc32)CC1 (centres undefined)	.	.	8	.	.	.
O=C(COC(=O)C1CC2C=CC1C2)NCc1ccc(F)cc1 (centres undefined)	-5	-4	2	5	.	.
COc1ccc2[nH]cc(CCNS(=O)(=O)c3ccc(F)cc3)c2c1	2	1	0	1	.	.
COc1ccc(N=C2NC(=O)/C(=C/c3ccco3)S2)cc1	1	0	-3	7	.	.
COc1ccc(OC)c(/C=C2/Sc3ccccc3C2=O)c1	111*	75	2	63	101*	102*
COCCNCC(=O)Nc1ccc(OC(F)(F)F)cc1	62*	-4	-3	8	11	17
SMILES	TPT1 inh	HNF4A DNA FP	Rev-erbA mod	CSN deneddyl inh	TPT1 inh confirm	RNase T1 counter
CCn1nc(C(=O)Nc2ccc(S(=O)(=O)Nc3nccs3)cc2)c2ccccc2c1=O	31*	-2	-2	-1	54*	71*
CCc1ccc(C2C(C#N)=C(N)SC(N)=C2C#N)s1	91*	122	.	50	80*	89*
CC(C)(C)S(=O)(=O)N1C[C@@H]2CC(=O)C(CCO)=C2[C@H]1CCO	.	.	-11	.	.	.
COc1ccc(NC(=O)c2cc3c(=O)n4ccccc4nc3n2C)c(OC)c1	-4	1	8	-7	.	.
O=C(O)c1ccccc1SCC(=O)N1CCc2ccccc21	139*	-2	0	-1	1	4
Cc1csc(Nc2ccccc2)n1	+	2	-4	4	3	9
CCNC(=O)CSC1=N/C(=C\c2ccc(O)c(OCC)c2)C(=O)N1c1ccc(OC(F)F)cc1	90*	90*	12	47*	102*	97*
CN(C)c1ccc(/C=C(/NC(=O)c2ccccc2Cl)C(=O)NCCN2CCOCC2)cc1	47*	5	1	5	120*	128*
CCC(=O)O[C@H]1CCC2C3CCc4cc(O)ccc4C3CC[C@@]21C (some centres undefined)	.	.	-3	.	.	.
O=C1S/C(=C/c2ccc(N3CCOCC3)o2)C(=O)N1Cc1ccc(F)cc1	136*	187	6	132	163*	162*
Cc1cc(NC2C3CC4CC(C3)CC2C4)n2ncnc2n1 (centres undefined)	101*	0	-5	5	1	2
O[C@H]1CN(CC2CCCCC2)[C@@H](c2ccc(Cl)cc2)C[C@@H]1n1cc(C2CC2)nn1	.	4	1	1	.	.
N#C/C(=C\c1ccc([N+](=O)[O-])o1)C(=O)Nc1ccc(F)cc1	39*	15	-2	23	42*	55*
O=C(CSc1ncnc2sc3c(c12)CCCCC3)NCc1ccco1	-1	0	8	6	.	.
Nc1c(C(=O)c2ccc(Cl)cc2)sc2nsc(SCCN3CCOCC3)c12	41*	55	-2	38*	57*	69*
O=C(Nc1ccc(S(=O)(=O)Nc2nccs2)cc1)c1cnc(Cl)c(Cl)c1	33*	-2	-4	7	31*	48*
COc1ccc(-c2nc3c(C)cc(Br)cn3c2Cc2ccccc2C(F)(F)F)cc1OC	.	.	11	.	.	.
COC(=O)c1cc(S(=O)(=O)N2CCN(c3cccc(C(F)(F)F)c3)CC2)cn1C	.	.	2	.	.	.
N#Cc1c(Sc2ncc(C(F)(F)F)cc2Cl)nsc1C/C=N\OCc1ccccc1Br	55*	17	8	24	35*	37*
Cc1cc(C)cc(Nc2ccc(C(=O)O)cc2N)c1	29*	4	-8	-2	7	10
CCOc1cc(-c2cc(-c3ccc(N)cc3)nc(N)c2C#N)ccc1O	9	7	-5	0	.	.
Cc1ccc(-c2ccc(/C=C/C(=O)c3ccccc3)o2)cc1	48*	16	0	-7	77*	84*
O=C1c2cc(O)cc(O)c2C(=O)c2c1cc(O)c([C@@H](CO)CCO)c2O	17	19	-11	30	.	.
CCOC(=O)Nc1ccc2c(CN3CCC(C(=O)OC)CC3)cc(=O)oc2c1	-1	2	4	-2	.	.
